{"source": "paper PMC7686114", "about": "(Bioorganic chemistry, 2020)", "key": {"[1]": {"target": "PDE8A (Homo sapiens, UniProt O60658)", "assay": "PDE isoform selectivity, IMAP FP assay", "format": "biochemical", "settings": "read-out: % inhibition at 50 μM, PDE8A (cAMP)", "method_in_brief": "(§1)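 Recombinant PDE enzymes were used at concentrations set empirically to give EC80 activity, in 10 mM Tris-HCl pH 7.4, 10 mM MgCl2, 0.1 mg/mL BSA. Test compound was preincubated with enzyme for 60 min at 30°C. TAMRA-cGMP (ex530/em590) or FAM-cAMP (ex485/em530), 50 nmol/L final, was then added for 30 min at 30°C. IMAP binding reagent followed for 10 min at 30°C, and fluorescence polarization was read.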"}, "[2]": {"target": "PDE6C (Homo sapiens, UniProt P51160)", "assay": "PDE isoform selectivity, IMAP FP assay", "format": "biochemical", "settings": "read-out: % inhibition at 50 μM, PDE6C (cGMP)", "method_in_brief": "as §1"}, "[3]": {"target": "PDE4B2 (Homo sapiens, UniProt Q07343)", "assay": "PDE isoform selectivity, IMAP FP assay", "format": "biochemical", "settings": "read-out: % inhibition at 50 μM, PDE4B2 (cAMP)", "method_in_brief": "as §1"}, "[4]": {"target": "PDE11A (Homo sapiens, UniProt Q9HCR9)", "assay": "PDE isoform selectivity, IMAP FP assay", "format": "biochemical", "method_in_brief": "as §1"}, "[5]": {"target": "PDE3B (Homo sapiens, UniProt Q13370)", "sequence (Q13370 whole entry, canonical isoform)": "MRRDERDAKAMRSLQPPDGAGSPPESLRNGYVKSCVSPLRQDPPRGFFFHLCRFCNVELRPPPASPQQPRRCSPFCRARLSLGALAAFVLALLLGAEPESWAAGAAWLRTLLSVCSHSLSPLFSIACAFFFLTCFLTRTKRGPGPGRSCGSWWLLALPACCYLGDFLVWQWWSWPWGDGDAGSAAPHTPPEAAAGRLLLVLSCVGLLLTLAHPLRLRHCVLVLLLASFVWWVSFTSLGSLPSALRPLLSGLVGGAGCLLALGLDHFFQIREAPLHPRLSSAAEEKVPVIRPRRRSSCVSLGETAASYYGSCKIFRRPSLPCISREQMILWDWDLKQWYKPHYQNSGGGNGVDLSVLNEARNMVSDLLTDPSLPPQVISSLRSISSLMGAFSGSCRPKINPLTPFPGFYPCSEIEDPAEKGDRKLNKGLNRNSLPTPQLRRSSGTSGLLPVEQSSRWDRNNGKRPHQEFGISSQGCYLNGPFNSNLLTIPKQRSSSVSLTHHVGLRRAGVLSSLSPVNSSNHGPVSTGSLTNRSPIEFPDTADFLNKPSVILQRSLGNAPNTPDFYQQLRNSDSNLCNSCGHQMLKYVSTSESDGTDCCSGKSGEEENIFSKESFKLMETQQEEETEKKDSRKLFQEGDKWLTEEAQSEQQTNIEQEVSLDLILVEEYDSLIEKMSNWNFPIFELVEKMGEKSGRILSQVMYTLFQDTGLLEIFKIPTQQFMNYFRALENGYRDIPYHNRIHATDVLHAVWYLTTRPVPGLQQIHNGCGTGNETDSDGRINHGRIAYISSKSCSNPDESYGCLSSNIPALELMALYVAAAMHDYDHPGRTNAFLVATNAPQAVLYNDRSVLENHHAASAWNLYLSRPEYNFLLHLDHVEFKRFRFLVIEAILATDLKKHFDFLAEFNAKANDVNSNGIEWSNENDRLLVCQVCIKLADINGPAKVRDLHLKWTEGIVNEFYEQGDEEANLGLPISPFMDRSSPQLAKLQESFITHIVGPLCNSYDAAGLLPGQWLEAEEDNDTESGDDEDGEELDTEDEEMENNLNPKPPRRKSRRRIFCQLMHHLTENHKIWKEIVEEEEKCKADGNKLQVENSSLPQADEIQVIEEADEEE", "assay": "PDE isoform selectivity, IMAP FP assay", "format": "biochemical", "method_in_brief": "as §1"}, "[6]": {"target": "PDE2A (Homo sapiens, UniProt O00408)", "sequence (O00408 whole entry, canonical isoform)": "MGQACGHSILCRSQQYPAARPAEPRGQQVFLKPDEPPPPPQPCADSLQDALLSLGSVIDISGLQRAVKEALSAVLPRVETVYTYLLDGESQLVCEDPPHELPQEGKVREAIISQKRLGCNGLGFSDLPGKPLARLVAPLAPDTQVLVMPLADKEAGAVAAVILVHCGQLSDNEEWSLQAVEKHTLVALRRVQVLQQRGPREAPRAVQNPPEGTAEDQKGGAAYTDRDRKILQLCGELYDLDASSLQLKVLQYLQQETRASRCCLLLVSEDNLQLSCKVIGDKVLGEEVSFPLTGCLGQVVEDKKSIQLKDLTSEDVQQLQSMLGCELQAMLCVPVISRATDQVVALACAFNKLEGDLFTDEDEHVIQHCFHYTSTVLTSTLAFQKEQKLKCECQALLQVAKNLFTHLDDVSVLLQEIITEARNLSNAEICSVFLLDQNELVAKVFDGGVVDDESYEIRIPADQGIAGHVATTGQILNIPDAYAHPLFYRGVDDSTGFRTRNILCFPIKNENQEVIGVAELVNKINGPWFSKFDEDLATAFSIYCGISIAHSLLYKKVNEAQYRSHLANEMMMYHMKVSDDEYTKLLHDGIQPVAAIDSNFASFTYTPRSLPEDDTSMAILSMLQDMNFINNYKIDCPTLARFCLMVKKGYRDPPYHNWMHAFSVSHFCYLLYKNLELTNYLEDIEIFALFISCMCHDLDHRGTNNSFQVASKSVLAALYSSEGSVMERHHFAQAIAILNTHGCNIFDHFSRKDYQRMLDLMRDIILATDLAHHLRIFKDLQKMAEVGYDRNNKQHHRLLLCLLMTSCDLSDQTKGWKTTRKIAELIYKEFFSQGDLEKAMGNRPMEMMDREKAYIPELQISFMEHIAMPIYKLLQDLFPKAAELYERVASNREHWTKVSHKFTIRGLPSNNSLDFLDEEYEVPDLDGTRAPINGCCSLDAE", "assay": "PDE isoform selectivity, IMAP FP assay", "format": "biochemical"}, "[7]": {"tested_on": "all other PDE isozymes, including PDE6 and PDE11", "assay": "PDE isozyme selectivity panel", "format": "biochemical, human", "settings": "concentrations up to 50 μM"}, "[8]": {"target": "human recombinant PDE5 (Homo sapiens, UniProt O76074)", "assay": "PDE5 inhibition, IMAP fluorescence polarization assay", "format": "biochemical", "settings": "for fold reduction in PDE5 inhibitory potency compared to compound 7: vs compound 7 (4-COOH, 4-chlorophenyl)"}, "[9]": {"target": "PDE10A (Homo sapiens, UniProt Q9Y233)", "sequence (Q9Y233 whole entry, canonical isoform)": "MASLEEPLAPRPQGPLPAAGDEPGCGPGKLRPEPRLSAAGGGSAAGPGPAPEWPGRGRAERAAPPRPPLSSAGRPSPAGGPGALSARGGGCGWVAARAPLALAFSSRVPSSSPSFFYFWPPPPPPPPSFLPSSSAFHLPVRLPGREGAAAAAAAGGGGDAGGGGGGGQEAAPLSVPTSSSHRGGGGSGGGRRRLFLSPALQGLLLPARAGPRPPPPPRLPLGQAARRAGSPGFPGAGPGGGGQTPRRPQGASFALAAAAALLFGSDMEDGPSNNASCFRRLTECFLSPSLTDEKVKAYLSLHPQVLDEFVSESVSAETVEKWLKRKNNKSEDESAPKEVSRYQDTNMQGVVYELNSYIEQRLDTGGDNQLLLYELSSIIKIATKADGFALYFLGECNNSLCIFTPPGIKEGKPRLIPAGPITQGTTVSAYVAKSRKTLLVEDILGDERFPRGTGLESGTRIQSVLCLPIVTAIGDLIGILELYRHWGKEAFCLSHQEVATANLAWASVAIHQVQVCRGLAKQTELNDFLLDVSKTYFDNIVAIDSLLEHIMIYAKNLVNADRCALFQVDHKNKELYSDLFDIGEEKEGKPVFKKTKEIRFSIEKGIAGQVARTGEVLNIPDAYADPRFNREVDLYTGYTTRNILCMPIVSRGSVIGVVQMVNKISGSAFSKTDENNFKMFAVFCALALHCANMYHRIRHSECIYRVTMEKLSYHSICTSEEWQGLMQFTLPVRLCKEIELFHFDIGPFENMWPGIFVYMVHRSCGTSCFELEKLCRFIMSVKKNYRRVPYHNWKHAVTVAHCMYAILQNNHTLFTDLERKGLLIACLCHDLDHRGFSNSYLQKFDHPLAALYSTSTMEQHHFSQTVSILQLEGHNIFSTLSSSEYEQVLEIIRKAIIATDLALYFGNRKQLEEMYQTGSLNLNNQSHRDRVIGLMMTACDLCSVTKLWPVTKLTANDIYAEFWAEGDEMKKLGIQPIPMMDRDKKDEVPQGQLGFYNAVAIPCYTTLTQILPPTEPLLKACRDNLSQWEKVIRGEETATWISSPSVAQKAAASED", "assay": "PDE isoform selectivity, IMAP FP assay", "format": "biochemical", "method_in_brief": "as §1"}, "[10]": {"target": "PDE1A (Homo sapiens, UniProt P54750)", "sequence (P54750 whole entry, canonical isoform)": "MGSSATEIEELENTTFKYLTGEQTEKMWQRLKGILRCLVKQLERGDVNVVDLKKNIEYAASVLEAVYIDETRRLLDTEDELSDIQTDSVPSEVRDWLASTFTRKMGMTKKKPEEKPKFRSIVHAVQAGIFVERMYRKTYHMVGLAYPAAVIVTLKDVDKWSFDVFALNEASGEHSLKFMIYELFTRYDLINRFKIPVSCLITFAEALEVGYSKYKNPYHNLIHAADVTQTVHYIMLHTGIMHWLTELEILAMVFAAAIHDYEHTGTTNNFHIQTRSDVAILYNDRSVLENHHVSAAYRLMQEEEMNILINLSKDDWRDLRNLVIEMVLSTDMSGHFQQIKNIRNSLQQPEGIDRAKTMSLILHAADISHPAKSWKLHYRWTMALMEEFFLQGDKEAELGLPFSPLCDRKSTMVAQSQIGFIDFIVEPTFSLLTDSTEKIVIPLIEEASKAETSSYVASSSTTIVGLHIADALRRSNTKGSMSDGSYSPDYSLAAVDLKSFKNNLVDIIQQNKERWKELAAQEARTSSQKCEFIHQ", "assay": "PDE isoform selectivity, IMAP FP assay", "format": "biochemical", "method_in_brief": "as §1"}, "[11]": {"tested_on": "intracellular cGMP levels in HEK293 cells", "assay": "Luciferase cGMP biosensor assay", "format": "cell-based, human", "method_in_brief": "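HEK293 cells stably expressing a GloSensor cGMP-40F construct (human PDE5A GAF-A fused to firefly luciferase) were G418-selected. Cells were seeded at 6×10⁴/well and attached overnight in DMEM + 10% FBS at 37°C, 5% CO2. They were preincubated at room temperature in CO2-independent medium with 10% FBS and 5 mmol/L luciferin. 50 μM sodium nitroprusside was added together with test compound, and luminescence was read every minute for 1 h.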"}, "[12]": {"target": "PDE3A (Homo sapiens, UniProt Q14432)", "sequence (Q14432 whole entry, canonical isoform)": "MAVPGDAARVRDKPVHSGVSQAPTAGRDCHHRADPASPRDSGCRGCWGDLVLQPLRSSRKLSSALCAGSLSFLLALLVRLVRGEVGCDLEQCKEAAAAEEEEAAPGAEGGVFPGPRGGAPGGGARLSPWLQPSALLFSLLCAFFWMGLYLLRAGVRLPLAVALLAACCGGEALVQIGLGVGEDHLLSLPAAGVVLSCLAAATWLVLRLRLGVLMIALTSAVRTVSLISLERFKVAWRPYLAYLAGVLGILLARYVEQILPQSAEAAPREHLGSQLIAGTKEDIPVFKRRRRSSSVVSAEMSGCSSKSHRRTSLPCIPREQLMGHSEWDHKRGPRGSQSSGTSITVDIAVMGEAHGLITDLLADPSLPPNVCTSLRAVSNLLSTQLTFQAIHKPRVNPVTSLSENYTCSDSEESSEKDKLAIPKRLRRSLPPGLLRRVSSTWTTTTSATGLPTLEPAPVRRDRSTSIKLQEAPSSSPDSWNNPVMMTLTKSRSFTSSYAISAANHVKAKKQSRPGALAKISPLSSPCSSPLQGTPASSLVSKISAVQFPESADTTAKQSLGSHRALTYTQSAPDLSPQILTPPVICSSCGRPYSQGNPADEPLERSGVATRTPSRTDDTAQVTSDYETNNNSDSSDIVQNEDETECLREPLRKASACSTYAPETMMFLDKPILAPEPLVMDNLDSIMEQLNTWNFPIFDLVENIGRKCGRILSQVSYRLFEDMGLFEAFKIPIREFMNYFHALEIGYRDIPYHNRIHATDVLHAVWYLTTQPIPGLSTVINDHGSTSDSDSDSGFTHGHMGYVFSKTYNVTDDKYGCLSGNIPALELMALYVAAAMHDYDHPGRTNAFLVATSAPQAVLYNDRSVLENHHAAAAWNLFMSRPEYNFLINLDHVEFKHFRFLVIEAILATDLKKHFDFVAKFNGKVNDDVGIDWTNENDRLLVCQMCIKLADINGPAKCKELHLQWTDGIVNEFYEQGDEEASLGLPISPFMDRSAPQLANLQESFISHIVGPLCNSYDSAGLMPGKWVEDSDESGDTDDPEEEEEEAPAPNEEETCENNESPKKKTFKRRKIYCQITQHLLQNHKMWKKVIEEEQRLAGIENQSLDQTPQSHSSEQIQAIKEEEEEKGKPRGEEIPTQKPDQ", "assay": "PDE isoform selectivity, IMAP FP assay", "format": "biochemical", "method_in_brief": "as §1"}, "[13]": {"target": "PDE7A (Homo sapiens, UniProt Q13946)", "assay": "PDE isoform selectivity, IMAP FP assay", "format": "biochemical", "settings": "read-out: % inhibition at 50 μM, PDE7A (cAMP)", "method_in_brief": "as §1"}, "[14]": {"target": "PDE9A (Homo sapiens, UniProt O76083)", "assay": "PDE isoform selectivity, IMAP FP assay", "format": "biochemical", "settings": "read-out: % inhibition at 50 μM, PDE9A (cGMP)", "method_in_brief": "as §1"}, "[15]": {"target": "T1, COX-2 (Ovis aries, UniProt P79208)", "T1 sequence (P79208 17-603)": "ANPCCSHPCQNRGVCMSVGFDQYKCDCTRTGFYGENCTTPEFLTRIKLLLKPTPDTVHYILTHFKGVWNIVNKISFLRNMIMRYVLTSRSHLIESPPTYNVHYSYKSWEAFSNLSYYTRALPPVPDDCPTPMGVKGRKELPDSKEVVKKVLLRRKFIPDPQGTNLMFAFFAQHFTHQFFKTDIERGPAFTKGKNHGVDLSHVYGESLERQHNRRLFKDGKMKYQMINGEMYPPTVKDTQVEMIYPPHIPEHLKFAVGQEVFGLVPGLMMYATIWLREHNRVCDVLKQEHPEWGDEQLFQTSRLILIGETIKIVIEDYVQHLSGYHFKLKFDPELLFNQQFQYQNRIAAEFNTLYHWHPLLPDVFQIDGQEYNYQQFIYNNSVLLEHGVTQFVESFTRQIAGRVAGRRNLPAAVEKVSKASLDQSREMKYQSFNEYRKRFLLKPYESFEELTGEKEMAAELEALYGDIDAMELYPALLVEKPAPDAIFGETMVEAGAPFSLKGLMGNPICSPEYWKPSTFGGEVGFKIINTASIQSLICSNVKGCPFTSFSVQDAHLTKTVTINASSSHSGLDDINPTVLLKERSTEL", "assay": "COX-2 colorimetric assay", "format": "biochemical, ovine", "method_in_brief": "(§2)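 Ovine COX-1 or COX-2 was diluted with hemin in 0.1 M Tris-HCl, pH 8. Test compound or vehicle was preincubated with enzyme for 5 min at 25°C. Colorimetric substrate was added, then arachidonic acid, and the reaction ran 5 min more at 25°C. Activity was read as substrate absorbance at 590 nm.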"}, "[16]": {"target": "T2, COX-1 (Ovis aries, UniProt P05979)", "T2 sequence (P05979 25-600)": "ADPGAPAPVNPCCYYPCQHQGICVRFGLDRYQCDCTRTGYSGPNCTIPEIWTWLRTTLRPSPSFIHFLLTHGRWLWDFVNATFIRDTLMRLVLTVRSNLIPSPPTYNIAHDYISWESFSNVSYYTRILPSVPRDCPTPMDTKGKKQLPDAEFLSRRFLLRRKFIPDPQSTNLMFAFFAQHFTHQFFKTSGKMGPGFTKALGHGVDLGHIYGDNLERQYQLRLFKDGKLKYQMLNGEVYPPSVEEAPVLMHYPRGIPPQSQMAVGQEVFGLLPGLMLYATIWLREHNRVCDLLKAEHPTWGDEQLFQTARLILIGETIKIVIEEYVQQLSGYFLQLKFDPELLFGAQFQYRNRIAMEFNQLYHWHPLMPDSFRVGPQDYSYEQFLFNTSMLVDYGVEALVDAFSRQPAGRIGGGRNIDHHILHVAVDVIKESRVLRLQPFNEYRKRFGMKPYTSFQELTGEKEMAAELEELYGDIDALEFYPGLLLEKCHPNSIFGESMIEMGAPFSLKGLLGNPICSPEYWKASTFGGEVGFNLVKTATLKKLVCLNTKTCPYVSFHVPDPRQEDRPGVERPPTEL", "assay": "COX-1 colorimetric assay", "format": "biochemical, ovine", "settings": "screening concentration 100 μM", "method_in_brief": "as §2"}, "[17]": {"settings": "read-out: PDE5 % inh at 50 (μM)"}}, "note": "Entries after “also recorded” stand apart in the source; their conditions may differ. Like-named read-outs stand apart in the source and are kept apart here.", "data": [{"smiles": "CC(C)(C)C1=NN(c2ccc(C(=O)O)cc2)C(c2ccc(Cl)cc2Cl)C1", "note": "(centres unmarked) [Compound 11, 4-(3-(tert-Butyl)-5-(2,4-dichlorophenyl)-4,5-dihydro-1H-pyrazol-1-yl) benzoic acid]", "values": [{"measurement": "inhibition at 50 µM", "setting": "[1]", "result": 4, "unit": "%"}, {"measurement": "inhibition at 50 µM", "setting": "[2]", "result": 16.2, "unit": "%"}, {"measurement": "inhibition at 50 µM", "setting": "[3]", "result": 1.6, "unit": "%"}, {"measurement": "inhibition at 50 µM", "setting": "[4]; read-out: % inhibition at 50 μM, PDE11A (cAMP)", "result": 0.9, "unit": "%"}, {"measurement": "inhibition at 50 µM", "setting": "[4]; read-out: % inhibition at 50 μM, PDE11A (cGMP)", "result": 5.9, "unit": "%"}, {"measurement": "inhibition at 50 µM", "setting": "[5]; read-out: % inhibition at 50 μM, PDE3B (cAMP)", "result": 6.7, "unit": "%"}, {"measurement": "inhibition at 50 µM", "setting": "[5]; read-out: % inhibition at 50 μM, PDE3B (cGMP)", "result": 15.7, "unit": "%"}, {"measurement": "inhibition at 50 µM", "setting": "[6]; read-out: % inhibition at 50 μM, PDE2A (cAMP)", "result": 5.6, "unit": "%"}, {"measurement": "inhibition at 50 µM", "setting": "[6]; read-out: % inhibition at 50 μM, PDE2A (cGMP)", "result": 19.9, "unit": "%"}, {"measurement": "effect on activity of all other PDE isozymes", "setting": "[7]", "result": "without significantly affecting the activity"}, {"measurement": "IC50", "setting": "[8]", "result": 2.7, "unit": "µM"}, {"measurement": "inhibition at 50 µM", "setting": "[8]; read-out: % inhibition at 50 μM, PDE5A (cGMP)", "result": 97, "unit": "%"}, {"measurement": "inhibition at 50 µM", "setting": "[8]; [17]", "result": 97, "unit": "%"}, {"measurement": "inhibition at 50 µM", "setting": "[9]; read-out: % inhibition at 50 μM, PDE10A (cAMP)", "result": 3.6, "unit": "%"}, {"measurement": "inhibition at 50 µM", "setting": "[9]; read-out: % inhibition at 50 μM, PDE10A (cGMP)", "result": 4.5, "unit": "%"}, {"measurement": "inhibition at 50 µM", "setting": "[10]; read-out: % inhibition at 50 μM, PDE1A (cAMP)", "result": 2.6, "unit": "%"}, {"measurement": "inhibition at 50 µM", "setting": "[10]; read-out: % inhibition at 50 μM, PDE1A (cGMP)", "result": 22, "unit": "%"}, {"measurement": "relative potency/efficacy in increasing intracellular cGMP levels", "setting": "[11]; comparison among tadalafil, celecoxib, 11 and 19", "result": "substantially higher efficacy; also recorded: higher cellular potency"}, {"measurement": "intracellular cGMP levels (luminescence), concentration dependence", "setting": "[11]; pretreated with sodium nitroprusside", "result": "concentration-dependent increase"}, {"measurement": "inhibition at 50 µM", "setting": "[12]; read-out: % inhibition at 50 μM, PDE3A (cAMP)", "result": 12.4, "unit": "%"}, {"measurement": "inhibition at 50 µM", "setting": "[12]; read-out: % inhibition at 50 μM, PDE3A (cGMP)", "result": 36.2, "unit": "%"}, {"measurement": "inhibition at 50 µM", "setting": "[13]", "result": 9.1, "unit": "%"}, {"measurement": "inhibition at 50 µM", "setting": "[14]", "result": 10.7, "unit": "%"}]}, {"smiles": "Cc1ccc(C2CC(C(C)(C)C)=NN2c2ccc(C(=O)O)cc2)cc1", "note": "(centres unmarked) [Compound 22, 4-(3-tert-Butyl-5-p-tolyl-4,5-dihydro-1H-pyrazol-1-yl)benzoic acid]", "values": [{"measurement": "COX2 inhibition at 100 μM", "setting": "[15]; screening concentration 100 μM", "result": "no COX inhibition"}, {"measurement": "COX1 inhibition at 100 μM", "setting": "[16]", "result": "no COX inhibition"}, {"measurement": "fold improvement in PDE5 inhibitory activity compared to celecoxib", "setting": "[8]; ratio of IC50 vs celecoxib", "result": 4, "unit": "fold"}, {"measurement": "inhibition at 50 µM", "setting": "[8]; [17]", "result": 93, "unit": "%"}]}, {"smiles": "CC(C)(C)C1=NN(c2ccc(S(=O)(=O)O)cc2)C(c2ccc(F)cc2)C1", "note": "(centres unmarked) [Compound 31, 4-(3-tert-Butyl-5-(4-fluorophenyl)-4,5-dihydro-1H-pyrazol-1-yl) benzenesulfonic acid]", "values": [{"measurement": "IC50", "setting": "[15]", "result": 80, "unit": "µM"}, {"measurement": "IC50", "setting": "[8]", "result": 9.3, "unit": "µM"}, {"measurement": "inhibition at 50 µM", "setting": "[8]; [17]", "result": 80, "unit": "%"}]}, {"smiles": "CC(C)(C)C1=NN(c2ccc(S(=O)(=O)O)cc2)C(c2ccc(Cl)cc2)C1", "note": "(centres unmarked) [Compound 32, 4-(3-tert-Butyl-5-(4-chlorophenyl)-4,5-dihydro-1H-pyrazol-1-yl)benzenesulfonic acid]", "values": [{"measurement": "IC50", "setting": "[15]", "result": 85, "unit": "µM"}, {"measurement": "IC50", "setting": "[8]", "result": 8.7, "unit": "µM"}, {"measurement": "inhibition at 50 µM", "setting": "[8]; [17]", "result": 85, "unit": "%"}, {"measurement": "fold reduction in PDE5 inhibitory potency compared to compound 7", "setting": "[8]", "result": "about 2 fold"}]}, {"smiles": "CC(C)(C)C1=NN(c2ccc(S(N)(=O)=O)cc2)C(c2ccc(Cl)cc2)C1", "note": "(centres unmarked) [Compound 33, 4-(3-tert-Butyl-5-(4-chlorophenyl)-4,5-dihydro-1H-pyrazol-1-yl)benzenesulfonamide]", "values": [{"measurement": "IC50", "setting": "[15]", "result": 34, "unit": "µM"}, {"measurement": "IC50", "setting": "[8]", "result": 48.7, "unit": "µM"}, {"measurement": "inhibition at 50 µM", "setting": "[8]; [17]", "result": 57.5, "unit": "%"}, {"measurement": "fold reduction in PDE5 inhibitory potency compared to compound 7", "setting": "[8]", "result": "about 15 fold"}]}]}
